Calls of active or inactive are those of the source. The calls are words filed in the database; no cut-off is given here.
How the values were obtained:
[1] = biological target: T1, Topoisomerase I (Bos taurus) (UniProt Q2HPH0); assay: (§1) Inhibition of calf thymus topoisomerase 1 assessed as suppression of relaxation of supercoiled pBR322 DNA at 100 uM incubated for 0.5 hrs by bromophenol blue and xylene cyanol FF staining based electrophoresis method
T1 sequence (whole entry): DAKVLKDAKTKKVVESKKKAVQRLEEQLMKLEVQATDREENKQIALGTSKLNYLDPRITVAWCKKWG
Summary of the method: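 Calf thymus Topo I with supercoiled pBR322 DNA and 100 μM compound, 37 °C for 0.5 h. Stopped with dye solution (bromophenol blue, xylene cyanol FF, glycerol). 1% agarose, 0.66 h in 1× TAE, then 5 μg mL-1 EB staining 0.5 h and UV imaging. Inhibition judged from supercoiled DNA remaining; camptothecin as control.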

[2] = biological target: T1, Topoisomerase I (Bos taurus); assay: Inhibition of calf thymus topoisomerase 1 assessed as increase in nicked DNA at 50 uM using supercoiled pBR322 DNA incubated for 0.5 hrs by ethidium bromide staining based DNA-cleavage assay
Summary of the method: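 Reaction: 20 units Topo I, 0.5 μg supercoiled pBR322 DNA, 50 or 100 μM compound in 40 μL Topo I buffer, 37 °C for 0.5 h. Terminated with 1% SDS, proteinase K 0.8 mg mL-1 at 50 °C for 10 min. Electrophoresis 60 V, 25 °C, 0.5 h, EB soak 0.5 μg mL-1, second run 0.5 h. Read-out: nicked versus other band intensities, UV.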

[3] = biological target: T1, Topoisomerase I (Bos taurus); assay: Inhibition of calf thymus topoisomerase 1 assessed as increase in nicked DNA at 10 uM using supercoiled pBR322 DNA incubated for 0.5 hrs by ethidium bromide staining based DNA-cleavage assay
[4] = tested on: DNA topoisomerase I (Bos taurus); assay: Induction of DNA intercalation assessed as reduction in topoisomerase 1-mediated DNA relaxation at 100 uM using supercoiled pBR322 DNA incubated for 0.5 hrs in presence of calf thymus topoisomerase 1 by electrophoresis method
[5] = biological target: T1, Topoisomerase I (Bos taurus); assay: as §1, with “Potency index, ratio of enzyme inhibition of securinine to enzyme inhibition of test compound for inhibition” for “Inhibition”
[6] = biological target: T1, Topoisomerase I (Bos taurus); assay: Inhibition of calf thymus topoisomerase 1 assessed as reduction in topo1/DNA complex formation at 50 to 400 uM pre-incubated for 0.33 hrs before addition of supercoiled pBR322 DNA substrate by EMSA
Summary of the method: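 BSA added to Topo I buffer, then four units calf thymus Topo I and compound (50, 100, 200 or 400 μM), standing 0.33 h. 0.1 μg pBR322 DNA added, 37 °C for 0.5 h. Electrophoresis at 1 V cm-1, 4 °C, 8 h on 1% gel containing EB; bands under UV.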

CCCN(C(=O)CCCCC(=O)N(CCC)[C@H]1CC2=CC(=O)O[C@@]23C[C@@H]1N1CCCC[C@@H]13)[C@@H]1CC2=CC(=O)O[C@@]23C[C@@H]1N1CCCC[C@@H]13
inhibition [1]: Active | inhibition [2]: inactive | inhibition [3]: inactive

CCCN(C(=O)CCCC(=O)N(CCC)[C@H]1CC2=CC(=O)O[C@@]23C[C@@H]1N1CCCC[C@@H]13)[C@@H]1CC2=CC(=O)O[C@@]23C[C@@H]1N1CCCC[C@@H]13
inhibition [1]: Active

CCCN(C(=O)Cc1cccc(CC(=O)N(CCC)[C@H]2CC3=CC(=O)O[C@@]34C[C@@H]2N2CCCCC24)c1)C1CC2=CC(=O)O[C@@]23C[C@@H]1N1CCCCC13 (single isomer, unassigned)
inhibition [1]: Active | Activity [4]: inactive

CCCN(C(=O)Cc1ccc(CC(=O)N(CCC)[C@H]2CC3=CC(=O)O[C@@]34C[C@@H]2N2CCCC[C@@H]24)cc1)[C@@H]1CC2=CC(=O)O[C@@]23C[C@@H]1N1CCCC[C@@H]13
inhibition [1]: Active | Activity [4]: inactive

CCCN(C(=O)c1cccc(C(=O)N(CCC)[C@H]2CC3=CC(=O)O[C@@]34C[C@@H]2N2CCCCC24)c1)C1CC2=CC(=O)O[C@@]23C[C@@H]1N1CCCC[C@@H]13 (single isomer, unassigned)
inhibition [1]: Active | Ratio [5]: 3 | inhibition [6]: Dose-dependent effect | inhibition [3]: Active | Activity [4]: inactive

CCCN(C(=O)c1ccc(C(=O)N(CCC)[C@H]2CC3=CC(=O)O[C@@]34C[C@@H]2N2CCCCC24)cc1)C1CC2=CC(=O)O[C@@]23C[C@@H]1N1CCCC[C@@H]13 (single isomer, unassigned)
inhibition [1]: Active | Activity [4]: inactive

CCCN(C(=O)[C@H]1CCC[C@@H](C(=O)N(CCC)[C@H]2CC3=CC(=O)O[C@@]34C[C@@H]2N2CCCC[C@@H]24)C1)[C@@H]1CC2=CC(=O)O[C@@]23C[C@@H]1N1CCCC[C@@H]13
inhibition [1]: Active | inhibition [2]: inactive | inhibition [3]: inactive

O=C1C=C2C=C[C@@H]3C[C@@]2(O1)[C@H]1CCCCN31
inhibition [1]: Active

CCCN(C(=O)[C@H]1CCCC[C@H]1C(=O)N(CCC)[C@H]1CC2=CC(=O)O[C@@]23C[C@@H]1N1CCCC[C@@H]13)[C@@H]1CC2=CC(=O)O[C@@]23C[C@@H]1N1CCCC[C@@H]13
inhibition [1]: Active

CC[C@@]1(O)C(=O)OCc2c1cc1n(c2=O)Cc2cc3ccccc3nc2-1
inhibition [1]: Active | inhibition [2]: Active | inhibition [3]: Active

CCCN(C(=O)[C@H]1CC[C@H](C(=O)N(CCC)[C@H]2CC3=CC(=O)O[C@@]34C[C@@H]2N2CCCC[C@@H]24)CC1)[C@@H]1CC2=CC(=O)O[C@@]23C[C@@H]1N1CCCC[C@@H]13
inhibition [1]: Active

CCCN(C(=O)c1ccccc1C(=O)N(CCC)[C@H]1CC2=CC(=O)O[C@@]23C[C@@H]1N1CCCCC13)C1CC2=CC(=O)O[C@@]23C[C@@H]1N1CCCC[C@@H]13 (single isomer, unassigned)
inhibition [1]: Active | Activity [4]: inactive

CCCN(C(=O)Cc1ccccc1CC(=O)N(CCC)[C@H]1CC2=CC(=O)O[C@@]23C[C@@H]1N1CCCC[C@@H]13)[C@@H]1CC2=CC(=O)O[C@@]23C[C@@H]1N1CCCC[C@@H]13
inhibition [1]: Active | Activity [4]: inactive

CCCN(C(=O)c1ccccc1)[C@H]1CC2=CC(=O)O[C@@]23C[C@@H]1N1CCCC[C@@H]13
inhibition [1]: Active | inhibition [2]: inactive | inhibition [3]: inactive

— ChEMBL document CHEMBL4138059, “Novel bivalent securinine mimetics as topoisomerase I inhibitors” (Medchemcomm, 2017)
